Starred links: 1 amine or outer side, 2 acyl side, 3 side chain; linkers in the order of their positions; H or OH if unused. Non-standard residues stand in square brackets, D forms with d. Residues, ends and D or L forms follow the SMILES beside them. *: point of attachment. 2Nal = N[C@@H](Cc1ccc2ccccc2c1)C(=O)O; CO = O=C([*:1])[*:2]; NHBn = c1ccc(CN*)cc1; Propionyl = CCC(=O)*; NHPh = c1ccc(N*)cc1
Assays:
DCN1-like protein 1 [1] = biological target: T1, DCN1-like protein 1 (Homo sapiens, UniProt Q96GG9); assay: Displacement of (S)-N1-((19S,22S)-26-Amino-19-carbamoyl-1-(3',6'-dihydroxy-3-oxo-3H-spiro[isobenzofuran-1,9'-xanthen]-5-yl)-1,13,21-trioxo-5,8,11-trioxa-2,14,20-triazahexacosan-22-yl)-2-((2S,5S,8S,11S,14S,17S,20S,23S,26S)-2-(3-amino-3-oxopropyl)-5,20-bis(4-aminobutyl)-14-benzyl-23-((S)-sec-butyl)-11-(hydroxymethyl)-8,17-diisobutyl-26-(naphthalen-2-ylmethyl)-4,7,10,13,16,19,22,25,28-nonaoxo-3,6,9,12,15,18,21,24,27-nonaazanonacosanamido)pentanediamide from recombinant N-terminal His6-tagged human DCN1 (58 to 259 residues) expressed in Escherichia coli Rosetta2 cells after 30 mins by fluorescence polarization assay
T1 sequence (Q96GG9 whole entry, the tested form may be a part): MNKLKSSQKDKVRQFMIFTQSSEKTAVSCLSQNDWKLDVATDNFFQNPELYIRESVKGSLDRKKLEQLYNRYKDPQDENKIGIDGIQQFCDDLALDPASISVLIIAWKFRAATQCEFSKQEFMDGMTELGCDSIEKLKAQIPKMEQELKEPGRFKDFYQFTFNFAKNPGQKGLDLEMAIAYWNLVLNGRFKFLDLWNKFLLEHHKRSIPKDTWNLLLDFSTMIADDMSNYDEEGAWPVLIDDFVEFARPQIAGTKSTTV

DCN1-like protein 1 [2] = biological target: T1, DCN1-like protein 1; assay: Binding affinity to biotin labeled recombinant N-terminal His6-tagged human DCN1 (58 to 259 residues) expressed in Escherichia coli Rosetta2 cells by biolayer interferometry analysis
Method in brief: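 Recombinant human DCN1 (58–259) was biotinylated at a 1:1 molar ratio in PBS for 2 h at 4 °C, dialyzed, then loaded on super streptavidin sensors from a 10 μg/mL solution. Blocked streptavidin sensors served as reference.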

Row | Ki (DCN1-like protein 1 [1]) | IC50 (DCN1-like protein 1 [1]) | Kd (DCN1-like protein 1 [2]) | Structure (SMILES)
1 | 810 nM | – | – | CCC(=O)N[C@@H](Cc1ccc2ccccc2c1)C(=O)N[C@H](C(=O)N[C@@H](CCCCN)C(=O)NCc1ccccc1)[C@@H](C)CC (Propionyl-[2Nal]-Ile-Lys-NHBn)
2 | 44.3 nM | 368 nM | – | CCC(=O)N[C@@H](Cc1ccc2ccccc2c1)C(=O)N[C@@H](CC1CCCCC1)C(=O)N[C@@H](CCCCN)C(=O)NC(c1ccccc1)c1ccccc1
3 | – | > 100000 nM | – | CC[C@H](C)[C@H](NC(=O)[C@@H](N)Cc1ccc2ccccc2c1)C(=O)N[C@@H](CCCCN)C(=O)N[C@@H](CC(C)C)C(N)=O (H-[2Nal]IKL-NH2)
4 | – | – | 4.1 nM | CCC(=O)N[C@@H](Cc1nc2ccc(Cl)cc2s1)C(=O)N[C@H](C(=O)N[C@@H](CCCCN)C(=O)N[C@@H]1CCOc2ccccc21)C1CCCC1
5 | 7500 nM | 34900 nM | – | CCC(=O)N[C@@H](Cc1ccc2ccccc2c1)C(=O)N[C@H](C(=O)N[C@@H](CCCCN)C(=O)Nc1ccccc1)[C@@H](C)CC (Propionyl-[2Nal]-Ile-Lys-NHPh)
6 | 4000 nM | 18500 nM | – | CC[C@H](C)[C@H](NC(=O)[C@H](Cc1ccc2ccccc2c1)NC(=O)NC)C(=O)N[C@@H](CCCCN)C(=O)N[C@@H](CC(C)C)C(N)=O ({NHMe-CO}-[2Nal]IKL-NH2)
7 | 36.3 nM | 330 nM | 56.4 nM | CCC(=O)N[C@@H](Cc1ccc2ccccc2c1)C(=O)N[C@H](C(=O)N[C@@H](CCCCN)C(=O)NC(c1ccccc1)c1ccccc1)C1CCCC1
8 | 1100 nM | 5200 nM | – | CCC(=O)N[C@@H](Cc1ccc2ccccc2c1)C(=O)N[C@H](C(=O)N[C@@H](CCCCN)C(=O)N[C@@H](CC(C)C)C(N)=O)[C@@H](C)CC (Propionyl-[2Nal]IKL-NH2)
